Reference: ChEMBL document CHEMBL4325867, “Synthesis and biological evaluation of novel H6 analogues as drug resistance reversal agents” (Eur J Med Chem, 2019)
Calls of active or inactive are those of the source. No cut-off for these calls is given here.

Tests used:
[1] = molecular target: T1, ATP-dependent translocase ABCB1 (Homo sapiens, UniProt P08183); experiment: Reversal of P-gp-mediated drug resistance in human KBV cells assessed as potentiation of paclitaxel-induced cytotoxicity by measuring cell survival at 5 uM after 72 hrs by MTT assay (reference value: 98 +/- 19%); type: cell-based
[2] = Cytotoxicity against human KBV cells assessed as cell survival at 5 uM after 72 hrs by MTT assay relative to control; type: cell-based; conditions: read-out: Survival
Procedure, shortened: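 KBV cells (RPMI-1640 with 10% heat-inactivated FCS, 37 °C, 5% CO2, log-phase) were seeded in 96-well plates and exposed to compound alone at 5 µM for 72 h. MTT was added and incubated, then DMSO was added. OD was read at 570 nm and survival rate was calculated.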

[3] = molecular target: T1, ATP-dependent translocase ABCB1; experiment: Reversal of P-gp-mediated drug resistance in human KBV cells assessed as potentiation of paclitaxel-induced cytotoxicity by measuring reduction in paclitaxel IC50 by MTT assay; type: cell-based
[4] = molecular target: T1, ATP-dependent translocase ABCB1; experiment: Reversal of P-gp-mediated drug resistance in human KBV cells assessed as potentiation of paclitaxel-induced cytotoxicity by measuring fold reduction in paclitaxel IC50 at 10 uM after 72 hrs by MTT assay relative to paclitaxel alone; type: cell-based
Procedure, shortened: (§1)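 KBV cells cultured in RPMI-1640 with 10% heat-inactivated fetal calf serum at 37°C, 5% CO2, and used in log phase. Seeded in 96-well plates. Exposed to paclitaxel with or without modulator (5 or 10 µM) for 24, 48 or 72 h. MTT added, formazan dissolved in DMSO, OD read at 570 nm. Survival rate used to derive paclitaxel IC50. RF taken as the fold reduction of IC50 relative to paclitaxel alone.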

[5] = molecular target: T1, ATP-dependent translocase ABCB1; experiment: Reversal of P-gp-mediated drug resistance in human KBV cells assessed as potentiation of paclitaxel-induced cytotoxicity by measuring fold reduction in paclitaxel IC50 at 5 uM after 72 hrs by MTT assay relative to paclitaxel alone; type: cell-based; procedure, shortened: as §1
[6] = n-octanol/aqueous buffer solution partition coefficient, log P of the compound at pH 6.8 after 4 hrs by HPLC method; type: physicochemical
Procedure, shortened: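 Shake-flask partition between n-octanol and pH 6.8 buffer at a 1:1 ratio, room temperature, shaken 4 h. Compound concentration in each phase measured by HPLC.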

[7] = molecular target: T1, ATP-dependent translocase ABCB1; experiment: Reversal of P-gp-mediated drug resistance in human KBV cells assessed as potentiation of paclitaxel-induced cytotoxicity by measuring fold reduction in paclitaxel IC50 at 5 uM after 24 hrs by MTT assay; type: cell-based; procedure, shortened: as §1
[8] = molecular target: T1, ATP-dependent translocase ABCB1; experiment: Reversal of P-gp-mediated drug resistance in human KBV cells assessed as potentiation of paclitaxel-induced cytotoxicity by measuring fold reduction in paclitaxel IC50 at 10 uM after 24 hrs by MTT assay; type: cell-based; procedure, shortened: as §1
[9] = molecular target: T1, ATP-dependent translocase ABCB1; experiment: Reversal of P-gp-mediated drug resistance in human KBV cells assessed as potentiation of paclitaxel-induced cytotoxicity by measuring fold reduction in paclitaxel IC50 at 5 uM after 48 hrs by MTT assay; type: cell-based; procedure, shortened: as §1
[10] = molecular target: T1, ATP-dependent translocase ABCB1; experiment: Reversal of P-gp-mediated drug resistance in human KBV cells assessed as potentiation of paclitaxel-induced cytotoxicity by measuring fold reduction in paclitaxel IC50 at 10 uM after 48 hrs by MTT assay; type: cell-based; procedure, shortened: as §1
[11] = molecular target: T1, ATP-dependent translocase ABCB1; experiment: Inhibition of P-gp-mediated Rhodamine-123 efflux in human KBV cells assessed as Rhodamine-123 accumulation preincubated for 2 hrs followed by Rhodamine-123 addition measured after 30 mins by flow cytometry; type: cell-based; conditions: 0.5 h
[12] = molecular target: T1, ATP-dependent translocase ABCB1; experiment: Reversal of P-gp-mediated drug resistance in human KBV cells assessed as potentiation of paclitaxel-induced cell cycle arrest by measuring accumulation at G2/M phase at 10 uM after 24 hrs by propidium iodide staining based flow cytometry
Procedure, shortened: (§2)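 KBV cells plated in 6-well plates overnight, then treated for 24 h at 10 µM alongside paclitaxel. Cells fixed in 70% ethanol overnight at -20 °C, washed in PBS, and stained 30 min with PI/RNase A. Flow cytometry gave the cell-cycle distribution, with sub-G1 taken as apoptotic cells. Mean ± SD, n = 3.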

[13] = molecular target: T1, ATP-dependent translocase ABCB1; experiment: Reversal of P-gp-mediated drug resistance in human KBV cells assessed as potentiation of paclitaxel-induced cell cycle arrest by measuring accumulation at sub-G1 phase at 10 uM after 24 hrs by propidium iodide staining based flow cytometry; procedure, shortened: as §2
[14] = Solubility of the compound in water; type: physicochemical; conditions: buffer
[15] = Cytotoxicity against human KBV cells xenografted in Balb/c nude mouse assessed as tumor growth inhibition at 50 mg/kg, po via gavage; type: organism-based; conditions: in vivo
Procedure, shortened: (§3)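 Male BALB/c nude mice, 6−8 weeks old, given 5 × 10^6 KBV cells subcutaneously in the dorsal region. Randomized once tumors reached about 100-200 mm3, five per group: control, paclitaxel 30 mg/kg, test agent 50 mg/kg, or the combination. Paclitaxel given i.p. twice a week; test agent by gavage. Tumor growth measured every three days; tumors excised and weighed at the end.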

[16] = test system: Homo sapiens; experiment: Potentiation of paclitaxel-induced antitumor activity against human KBV cells xenografted in Balb/c nude mouse assessed as tumor growth inhibition at 50 mg/kg, po via gavage cotreated with 30 mg/kg, ip paclitaxel; type: functional, organism-based; procedure, shortened: as §3
[17] = Toxicity in Balb/c nude mouse xenografted with human KBV cells at 50 mg/kg, po via gavage cotreated with 30 mg/kg, ip paclitaxel; type: organism-based; conditions: in vivo
[18] = Potentiation of paclitaxel-induced antitumor activity against human KBV cells xenografted in nude mouse assessed as tumor weight at […] cotreated with 30 mg/kg paclitaxel relative to control; type: functional

T1 sequence (P08183 whole entry): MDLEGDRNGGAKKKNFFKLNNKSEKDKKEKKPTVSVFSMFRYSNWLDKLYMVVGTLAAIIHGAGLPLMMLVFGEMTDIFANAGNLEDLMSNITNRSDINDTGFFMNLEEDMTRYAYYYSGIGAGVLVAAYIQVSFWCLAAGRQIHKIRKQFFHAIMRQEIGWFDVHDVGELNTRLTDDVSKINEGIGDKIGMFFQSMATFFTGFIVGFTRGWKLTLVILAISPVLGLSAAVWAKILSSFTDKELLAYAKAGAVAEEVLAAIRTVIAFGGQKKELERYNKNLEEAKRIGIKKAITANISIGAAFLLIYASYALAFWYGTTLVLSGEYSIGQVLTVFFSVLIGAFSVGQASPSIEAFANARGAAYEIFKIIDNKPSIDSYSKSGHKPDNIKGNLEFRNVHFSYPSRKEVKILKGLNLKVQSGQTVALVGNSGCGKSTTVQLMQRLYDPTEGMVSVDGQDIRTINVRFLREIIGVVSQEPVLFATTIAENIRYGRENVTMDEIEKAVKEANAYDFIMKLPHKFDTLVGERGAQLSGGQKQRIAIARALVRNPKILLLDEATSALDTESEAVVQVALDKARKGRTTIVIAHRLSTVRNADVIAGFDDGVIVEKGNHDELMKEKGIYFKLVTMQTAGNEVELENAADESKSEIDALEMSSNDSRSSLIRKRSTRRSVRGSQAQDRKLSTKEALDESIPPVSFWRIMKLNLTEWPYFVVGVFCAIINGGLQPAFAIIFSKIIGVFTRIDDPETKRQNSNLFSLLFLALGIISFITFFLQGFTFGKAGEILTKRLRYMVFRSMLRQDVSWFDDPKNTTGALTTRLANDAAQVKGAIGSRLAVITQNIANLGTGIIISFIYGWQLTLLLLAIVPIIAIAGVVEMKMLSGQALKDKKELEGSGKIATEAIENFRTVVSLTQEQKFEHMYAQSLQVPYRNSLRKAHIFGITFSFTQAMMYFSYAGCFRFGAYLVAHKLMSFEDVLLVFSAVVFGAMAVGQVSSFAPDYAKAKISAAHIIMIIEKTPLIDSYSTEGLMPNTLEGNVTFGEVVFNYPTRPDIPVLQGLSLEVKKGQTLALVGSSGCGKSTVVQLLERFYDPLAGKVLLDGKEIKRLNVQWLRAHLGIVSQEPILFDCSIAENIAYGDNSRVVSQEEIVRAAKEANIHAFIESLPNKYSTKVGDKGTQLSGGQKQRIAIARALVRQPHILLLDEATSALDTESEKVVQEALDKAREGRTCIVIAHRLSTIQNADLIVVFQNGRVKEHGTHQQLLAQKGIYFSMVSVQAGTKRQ

SMILES | Survival [1] [%] | viability at 72 h, 5 µM [2] [%] | Activity [3] | fold change (FC) [4] | fold change (FC) [5] | logD at 4 h [6] | fold change (FC) [7] | fold change (FC) [8] | fold change (FC) [9] | fold change (FC) [10] | inhibition (INH) [11] | Activity [12] | Activity [13] | solubility [14] | TGI [15] | TGI [16] | Activity [17] | Activity [18] [%]
CN(C)CCCOC(=O)[C@]12CCC(C)(C)C[C@H]1C1=CC[C@@H]3[C@@]4(C)Cc5nccnc5[C@@](C)(CO)[C@@H]4CC[C@@]3(C)[C@]1(C)CC2 | 10 | 97 | Dose-dependent effect and Tde | 250.77 | 32.5 | -1.25 | 77.1 | 109.79 | 65.92 | 81.11 | Dose-dependent effect | Active | Active | Soluble | Non-Toxic | Active | Non-Toxic | –
CC1(C)CC[C@]2(C(=O)OCc3ccccc3)CC[C@]3(C)C(=CC[C@@H]4[C@@]5(C)Cc6nccnc6[C@@](C)(CO)[C@@H]5CC[C@]43C)[C@@H]2C1 | 18 | – | – | – | – | -0.54 | – | – | – | – | – | – | – | – | – | – | – | 42
